{"source": "ChEMBL document CHEMBL4699636", "about": "“Novel 2,7-Diazaspiro[4,4]nonane Derivatives to Inhibit Mouse and Human Osteoclast Activities and Prevent Bone Loss in Ovariectomized Mice without Affecting Bone Formation” (J Med Chem, 2020)", "key": {"[1]": {"tested_on": "Osteoclast (Homo sapiens)", "experiment": "Inhibition of resorption activity of human peripheral blood cell-derived osteoclasts incubated for 48 hrs by Kossa-staining based assay"}, "[2]": {"experiment": "Toxicity in C57BL6/J mouse model of OVX-induced bone loss assessed as effect on bone formation by measuring number of osteoblasts per bone surface level in femoral metaphysis at 20 mg/kg, ip BID for 4 weeks by histomorphometry (4.55 +/ 2.53 /mm)", "type": "organism-based", "conditions": "in vivo, 672 h", "in_short": "(§1)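 OVX mice, 12 weeks old, ip 20 mg/kg q.d. or b.i.d. for 4 weeks in CMC/Tween 80 vehicle. Distal right femur taken day 28. Static trabecular parameters measured on one 4-µm Masson-Goldner trichrome section, ROI 0.75 mm². n=10 per group, 9 in OVX+vehicle.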"}, "[3]": {"experiment": "Toxicity in C57BL6/J mouse model of OVX-induced bone loss assessed as effect on osteoclast numbers per bone perimeter at 20 mg/kg, IP BID for 4 weeks", "type": "organism-based", "conditions": "in vivo, 672 h", "in_short": "as §1"}, "Mus musculus [4]": {"tested_on": "Mus musculus", "experiment": "Antiosteoporotic activity in C57BL6/J mouse model of OVX-induced bone loss assessed as trabecular separation level in femoral metaphysis at 20 mg/kg, ip QD for 4 weeks by histomorphometry (319.80 +/- 106.52 um)", "type": "functional", "in_short": "as §1"}, "[5]": {"experiment": "Toxicity in C57BL6/J mouse model of OVX-induced bone loss assessed as effect on bone formation by measuring osteoblast surface per trabecular bone surface level in femoral metaphysis at 20 mg/kg, ip QD for 4 weeks by histomorphometry (5.03 +/ 2.92 %)", "type": "organism-based", "conditions": "in vivo, 672 h", "in_short": "as §1"}, "[6]": {"experiment": "Toxicity in C57BL6/J mouse model of OVX-induced bone loss assessed as effect on bone formation by measuring number of osteoblasts per bone surface level in femoral metaphysis at 20 mg/kg, ip QD for 4 weeks by histomorphometry (4.55 +/ 2.53 /mm)", "type": "organism-based", "conditions": "in vivo, 672 h", "in_short": "as §1"}, "[7]": {"tested_on": "Osteoclast (Homo sapiens)", "experiment": "Inhibition of resorption activity of human peripheral blood cell-derived osteoclasts at 1-20 uM incubated for 48 hrs by Kossa-staining based assay", "conditions": "dose microM 1-20, time 48.0 hrs"}, "Mus musculus [8]": {"tested_on": "Mus musculus", "experiment": "Antiosteoporotic activity in C57BL6/J mouse model of OVX-induced bone loss assessed as trabecular thickness level in femoral metaphysis at 20 mg/kg, ip QD for 4 weeks by histomorphometry (39.96 +/- 5.42 um)", "type": "functional", "in_short": "as §1"}, "Mus musculus [9]": {"tested_on": "Mus musculus", "experiment": "Antiosteoporotic activity in C57BL6/J mouse model of OVX-induced bone loss assessed as serum CTX-1 level […] at 20 mg/kg, ip QD for 4 weeks (165.38 +/- 54.93 %)", "type": "functional"}, "Mus musculus [10]": {"tested_on": "Mus musculus", "experiment": "Antiosteoporotic activity in C57BL6/J mouse model of OVX-induced bone loss assessed as cortical thickness level in tibial diaphysis at 20 mg/kg, ip QD for 4 weeks by microCT analysis (179.27 +/- 7.57 um)", "type": "functional"}, "Mus musculus [11]": {"tested_on": "Mus musculus", "experiment": "Antiosteoporotic activity in C57BL6/J mouse model of OVX-induced bone loss assessed as structure model index level in tibial metaphysis at 20 mg/kg, ip QD for 4 weeks by microCT analysis (1.92 +/- 0.19)", "type": "functional", "conditions": "dose […]"}, "[12]": {"experiment": "Toxicity in C57BL6/J mouse model of OVX-induced bone loss assessed as effect on bone formation by measuring mineralizing mineral apposition rate level in femoral metaphysis at 20 mg/kg, ip BID for 4 weeks by histomorphometry (1.62 +/ 0.21 um/d (lcm))", "type": "organism-based", "conditions": "in vivo, 672 h"}, "Mus musculus [13]": {"tested_on": "Mus musculus", "experiment": "Antiosteoporotic activity in C57BL6/J mouse model of OVX-induced bone loss assessed as trabecular separation level in femoral metaphysis at 20 mg/kg, ip BID for 4 weeks by histomorphometry (319.80 +/- 106.52 um)", "type": "functional", "in_short": "as §1"}, "Mus musculus [14]": {"tested_on": "Mus musculus", "experiment": "Antiosteoporotic activity in C57BL6/J mouse model of OVX-induced bone loss assessed as trabecular pattern factor level in tibial metaphysis at 20 mg/kg, ip QD for 4 weeks by microCT analysis (17.17 +/- 3.41 […])", "type": "functional"}, "Mus musculus [15]": {"tested_on": "Mus musculus", "experiment": "Antiosteoporotic activity in C57BL6/J mouse model of OVX-induced bone loss assessed as degree of anisotropy (range 0-1) level in tibial metaphysis at 20 mg/kg, ip QD for 4 weeks by microCT analysis (0.53 +/- 0.07)", "type": "functional"}, "Mus musculus [16]": {"tested_on": "Mus musculus", "experiment": "Antiosteoporotic activity in C57BL6/J mouse model of OVX-induced bone loss assessed as trabecular bone volume per tissue volume level in tibial metaphysis at 20 mg/kg, ip BID for 4 weeks by microCT analysis (17.49 +/- 2.91 %)", "type": "functional"}, "[17]": {"experiment": "Toxicity in C57BL6/J mouse model of OVX-induced bone loss assessed as effect on body weight at 20 mg/kg, IP QD for 4 weeks", "type": "organism-based", "conditions": "in vivo, 672 h", "in_short": "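Body weight tracked in 12-week-old OVX C57BL6/J mice during 4 weeks of ip 20 mg/kg q.d. or b.i.d. dosing in 0.485% carboxymethylcellulose/3% Tween 80, 10 mL/kg.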"}, "Mus musculus [18]": {"tested_on": "Mus musculus", "experiment": "Antiosteoporotic activity in C57BL6/J mouse model of OVX-induced bone loss assessed as degree of anisotropy (range 0-1) level in tibial metaphysis at 20 mg/kg, ip BID for 4 weeks by microCT analysis (0.53 +/- 0.07)", "type": "functional"}, "[19]": {"experiment": "Toxicity in C57BL6/J mouse model of OVX-induced bone loss assessed as effect on bone formation by measuring mineralizing mineral apposition rate level in femoral metaphysis at 20 mg/kg, ip QD for 4 weeks by histomorphometry (1.62 +/ 0.21 um/d (lcm))", "type": "organism-based", "conditions": "in vivo, 672 h"}, "[20]": {"experiment": "Toxicity in C57BL6/J mouse model of OVX-induced bone loss assessed as effect on bone formation by measuring osteocalcin level at 20 mg/kg, ip QD for 4 weeks (1.62 +/ 0.21 m3/um2/y)", "type": "organism-based", "conditions": "in vivo, 672 h"}}, "note": "The source made the active and inactive calls. No cut-off for these calls is given here.", "data": [{"smiles": "O=S1(=O)N(c2ccccc2)C[C@H](O)[C@]12CCN(Cc1ccc(Cl)cc1)C2", "note": "(racemic)", "values": [{"measurement": "IC50", "setting": "[1]", "value": 3.44, "unit": "µM"}, {"measurement": "Activity", "setting": "[2]", "value": "3.63 /millimeter"}, {"measurement": "Activity", "setting": "[3]", "value": "Non-Toxic"}, {"measurement": "Activity", "setting": "Mus musculus [4]", "value": 318.42, "unit": "um"}, {"measurement": "Activity", "setting": "[5]", "value": 3.57, "unit": "%"}, {"measurement": "Activity", "setting": "[6]", "value": "2.96 /millimeter"}, {"measurement": "inhibition", "setting": "[7]", "value": "Active"}, {"measurement": "Activity", "setting": "Mus musculus [8]", "value": 41.8, "unit": "µm"}, {"measurement": "Activity", "setting": "Mus musculus [9]", "value": 153.3, "unit": "%"}, {"measurement": "Activity", "setting": "Mus musculus [10]", "value": 187.72, "unit": "um"}, {"measurement": "Activity_index", "setting": "Mus musculus [11]", "value": 1.88}, {"measurement": "Activity", "setting": "[12]", "value": 1.65, "unit": "micrometer/day"}, {"measurement": "Activity", "setting": "Mus musculus [13]", "value": 251.29, "unit": "um"}, {"measurement": "Activity", "setting": "Mus musculus [14]", "value": "13.7 1/mm"}, {"measurement": "Activity_index", "setting": "Mus musculus [15]", "value": 0.5}, {"measurement": "Activity", "setting": "Mus musculus [16]", "value": 25.3, "unit": "%"}, {"measurement": "Activity", "setting": "[17]", "value": "Non-Toxic"}, {"measurement": "Activity_index", "setting": "Mus musculus [18]", "value": 0.45}, {"measurement": "Activity", "setting": "[19]", "value": 1.82, "unit": "micrometer/day"}, {"measurement": "Activity", "setting": "[20]", "value": 96.8, "unit": "%"}]}]}
